Data taken from ChEMBL document CHEMBL1131125, “Effect of polyamine analogues on hypusine content in JURKAT T-cells” (J Med Chem, 1998).

How the values were obtained:
[1] = system: L1210; experiment: Effect of compound on polyamine biosynthetic enzymes in L1210 cells using ODC assay; type: functional, Mus musculus
[2] = system: Jurkat; experiment: Inhibitory activity against growth of JURKAT cells after 144h.; type: functional, cell-based; conditions: Homo sapiens
Method in brief: (§1)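 JURKAT cells were grown in RPMI-1640 with 10% fetal calf serum, 2 mM L-glutamine and 1 mM aminoguanidine. Cells were counted electronically. IC50 is the concentration giving 50% of untreated growth, mean of at least two experiments.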

[3] = system: L1210; experiment: % of spermidine (SPD) in L1210 cells after 48 hr at 100 uM concentration; type: functional, cell-based; conditions: Mus musculus
[4] = system: L1210; experiment: Activity of compound measured against L1210 cells; type: functional, cell-based, Mus musculus
[5] = system: Jurkat; experiment: effect of compound on polyamine biosynthetic enzymes in JURKAT cells using AdoMetDC assay; type: functional, Homo sapiens
[6] = system: Jurkat; experiment: competitive inhibition of [3H]SPD transport in JURKAT cells; type: functional, cell-based, Homo sapiens
Method in brief: (§2)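 [3H]spermidine uptake rate into JURKAT cells was measured at six spermidine concentrations, without analogue and with analogue at 50, 25 and 10 μM. Lineweaver–Burk plots were used to assign the competitive mode and derive Ki. Values are means of two or three experiments.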

[7] = system: L1210; experiment: % of putrescine (PUT) in L1210 cells after 48 hr at 100 uM concentration; type: functional, cell-based; conditions: Mus musculus
[8] = system: Jurkat; experiment: effect of compound on polyamine biosynthetic enzymes in JURKAT cells using ODC assay; type: functional, Homo sapiens
[9] = system: Jurkat; experiment: % of putrescine (PUT) in JURKAT cells after 144 hr at 5 uM concentration; type: functional, cell-based; conditions: Homo sapiens
Method in brief: (§3)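 Log-phase JURKAT cells were treated with analogue for 144 h, at 2 μM for tetraamines or 5 μM for triamines. After two ice-cold RPMI-1640 washes, pellets were extracted with 1.2 N HClO4. Results are percent of untreated control, mean ± SD of 2–5 determinations run in triplicate.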

[10] = system: Jurkat; experiment: % of spermine (SPM) in JURKAT cells after 144 hr at 5 uM concentration; type: functional, cell-based; conditions: Homo sapiens; method in brief: as §3
[11] = system: Jurkat; experiment: % of hypusine (Hpu) in JURKAT cells after 144 hr at 5 uM concentration; type: functional, cell-based; conditions: Homo sapiens
Method in brief: (§4)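 JURKAT cells in log-phase growth were exposed to analogue for 144 h, at 2 μM for the tetraamines or 5 μM for the triamines. Cells were washed twice with ice-cold RPMI-1640 and extracted with 1.2 N HClO4. Values are percent of untreated control, mean ± SD of 2–5 determinations, each in triplicate.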

[12] = system: Jurkat; experiment: % of spermidine (SPD) in JURKAT cells after 144 hr at 5 uM concentration; type: functional, cell-based; conditions: Homo sapiens; method in brief: as §3
[13] = system: L1210; experiment: Effect of compound on polyamine biosynthetic enzymes in L1210 cells using AdoMetDC assay; type: functional, Mus musculus
[14] = system: L1210; experiment: % of spermine (SPM) in L1210 cells after 48 hr at 100 uM concentration; type: functional, cell-based; conditions: Mus musculus
[15] = system: L1210; experiment: effect of compound on polyamine biosynthetic enzymes in L1210 cells using ODC assay; type: functional, Mus musculus
[16] = system: Jurkat; experiment: inhibitory activity against growth of JURKAT cells after 144h.; type: functional, cell-based; conditions: Homo sapiens; method in brief: as §1
[17] = system: Jurkat; experiment: competitive inhibition of [3H]SPD transport by JURKAT cells; type: functional, cell-based, Homo sapiens; method in brief: as §2
[18] = system: L1210; experiment: effect of compound on polyamine biosynthetic enzymes in L1210 cells using AdoMetDC assay; type: functional, Mus musculus
[19] = system: L1210 (mouse); experiment: % of spermidine (SPD) in control cells after 72 hr at 2 uM concentration
[20] = system: Jurkat; experiment: % of hypusine (Hpu) in JURKAT cells after 144 hr at 2 uM concentration; type: functional, cell-based; conditions: Homo sapiens; method in brief: as §4
[21] = system: L1210; experiment: % of putrescine (PUT) in L1210 cells after 48 hr at 10 uM concentration; type: functional, cell-based; conditions: Mus musculus
[22] = system: Jurkat; experiment: % of spermine (SPM) in JURKAT cells after 144 hr at 2 uM concentration; type: functional, cell-based; conditions: Homo sapiens; method in brief: as §3
[23] = system: L1210; experiment: % of spermidine (SPD) in L1210 cells after 48 hr at 10 uM concentration; type: functional, cell-based; conditions: Mus musculus
[24] = system: L1210 (mouse); experiment: % of hypusine (Hpu) in control cells after 72 hr at 2 uM concentration
[25] = system: L1210; experiment: % of spermine (SPM) in L1210 cells after 48 hr at 10 uM concentration; type: functional, cell-based; conditions: Mus musculus
[26] = system: L1210 (mouse); experiment: % of spermine (SPM) in control cells after 72 hr at 2 uM concentration
[27] = system: Jurkat; experiment: % of putrescine (PUT) in JURKAT cells after 144 h at 2 uM concentration; type: functional, cell-based; conditions: Homo sapiens; method in brief: as §3
[28] = system: Jurkat; experiment: % of spermidine (SPD) in JURKAT cells after 144 hr at 2 uM concentration; type: functional, cell-based; conditions: Homo sapiens; method in brief: as §3
[29] = system: L1210 (mouse); experiment: % of putrescine (PUT) in control cells after 72 hr at 2 uM concentration
[30] = system: Jurkat; experiment: Competitive inhibition of [3H]SPD (spermidine) transport in JURKAT cells; type: functional, cell-based, Homo sapiens; method in brief: as §2

NCCCCCNCCCCN
Control [1]: 19%
IC50 [2]: 70000 nM
Level [3]: 0%
Ki [4]: 1400 nM
AdoMetDC activity (% of control) [5]: 79.3%
Ki [6]: 2800 nM
Level [7]: 0%
ODC activity (% of control) [8]: 34.7%
Level [9]: 0%
Level [10]: 25.2%
Level [11]: 80.2%
Level [12]: 0%
Control [13]: 57%
Level [14]: 53%

NCCCCCNCCCCCN
Control [15]: 16%
Level [3]: 0%
Ki [4]: 14000 nM
AdoMetDC activity (% of control) [5]: 84.9%
Level [7]: 0%
ODC activity (% of control) [8]: 53.3%
Level [9]: 0%
Level [10]: 38.8%
IC50 [16]: 1200 nM
Level [11]: 86.4%
Level [12]: 1.1%
Ki [17]: 13800 nM
Control [18]: 88%
Level [14]: 33%

CCNCCCNCCCNCCCNCC [BIS(ETHYL)NORSPERMINE]
Level [19]: 3.8%
Control [15]: 10%
Level [20]: 58.9%
AdoMetDC activity (% of control) [5]: 51.4%
ODC activity (% of control) [8]: 16.9%
Level [21]: 30%
Level [22]: 5.5%
Level [23]: 14%
Level [24]: 56.8%
Level [25]: 31%
Level [26]: 13.4%
IC50 [16]: 650 nM
Ki [17]: 14400 nM
Control [18]: 42%
Level [27]: 0%
Level [28]: 9.2%
Level [29]: 0%

CCNCCCCNCCCCNCCCCNCC [DIETHYLHOMOSPERMINE]
Control [1]: 7%
IC50 [2]: 200 nM
Level [20]: 73.2%
Ki [4]: 2000 nM
AdoMetDC activity (% of control) [5]: 61.6%
ODC activity (% of control) [8]: 29.8%
Level [21]: 0%
Level [22]: 13.4%
Level [23]: 0%
Level [25]: 61%
Ki [30]: 8800 nM
Control [18]: 41%
Level [27]: 0%
Level [28]: 0%
